From ChEMBL document CHEMBL1154611 (J Med Chem, 2009)
pEC50: −log10 of the molar value. ≈ marks a conversion by molar mass, not a printed value.

Assays:
hERG (KCNH2) [1] = target: T1, hERG (KCNH2) (Homo sapiens, UniProt Q12809); assay: Inhibition of human ERG expressed in HEK cells at 30 uM; format: cell-based, HEK293; details: HEK cells expressing human ERG
hERG (KCNH2) [2] = target: T1, hERG (KCNH2); assay: Inhibition of human ERG expressed in HEK cells at 300 uM; format: cell-based, HEK293; details: HEK cells expressing human ERG
[3] = target: Motilin receptor (Oryctolagus cuniculus) (UniProt A5A4K8); assay: Agonist activity at motilin receptor in rabbit smooth muscle assessed as tachyphylaxis at EC90 concentration after 4th dose; format: functional
Sequence of Motilin receptor (Oryctolagus cuniculus) (A5A4K8 as listed by the source): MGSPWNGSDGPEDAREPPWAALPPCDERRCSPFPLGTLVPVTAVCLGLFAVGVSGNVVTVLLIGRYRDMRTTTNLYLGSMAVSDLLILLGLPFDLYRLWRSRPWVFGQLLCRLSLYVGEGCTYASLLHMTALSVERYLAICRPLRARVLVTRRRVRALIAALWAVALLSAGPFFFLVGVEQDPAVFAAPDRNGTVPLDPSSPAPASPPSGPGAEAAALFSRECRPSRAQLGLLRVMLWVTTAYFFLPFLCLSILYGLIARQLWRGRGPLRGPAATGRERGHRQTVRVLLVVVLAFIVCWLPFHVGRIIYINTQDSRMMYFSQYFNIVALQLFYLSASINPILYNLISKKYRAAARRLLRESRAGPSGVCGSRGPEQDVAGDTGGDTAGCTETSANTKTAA
Procedure, shortened: (§1)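 Rabbit smooth muscle contractility assay. EC50 is the concentration giving 50% of the maximal possible contraction. Tachyphylaxis is the % contractile response to an EC90 drug concentration after three cycles of administration and washout.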

Motilin receptor = Motilin receptor (Oryctolagus cuniculus, UniProt A5A4K8); assay: Agonist activity at motilin receptor in rabbit smooth muscle assessed as maximal possible tissue contraction; format: functional; procedure, shortened: as §1
Sequence of Motilin receptor (A5A4K8 whole entry): as the sequence (A5A4K8 as listed by the source) above

Streptococcus pneumoniae = assay: Antibacterial activity against erythromycin-sensitive Streptococcus pneumoniae ATCC 6301; format: functional
Procedure, shortened: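 MIC, the minimal growth inhibitory concentration, was determined in routine screening against the highly erythromycin-sensitive strain Streptococcus pneumoniae ATCC6301.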

T1 sequence (Q12809 whole entry): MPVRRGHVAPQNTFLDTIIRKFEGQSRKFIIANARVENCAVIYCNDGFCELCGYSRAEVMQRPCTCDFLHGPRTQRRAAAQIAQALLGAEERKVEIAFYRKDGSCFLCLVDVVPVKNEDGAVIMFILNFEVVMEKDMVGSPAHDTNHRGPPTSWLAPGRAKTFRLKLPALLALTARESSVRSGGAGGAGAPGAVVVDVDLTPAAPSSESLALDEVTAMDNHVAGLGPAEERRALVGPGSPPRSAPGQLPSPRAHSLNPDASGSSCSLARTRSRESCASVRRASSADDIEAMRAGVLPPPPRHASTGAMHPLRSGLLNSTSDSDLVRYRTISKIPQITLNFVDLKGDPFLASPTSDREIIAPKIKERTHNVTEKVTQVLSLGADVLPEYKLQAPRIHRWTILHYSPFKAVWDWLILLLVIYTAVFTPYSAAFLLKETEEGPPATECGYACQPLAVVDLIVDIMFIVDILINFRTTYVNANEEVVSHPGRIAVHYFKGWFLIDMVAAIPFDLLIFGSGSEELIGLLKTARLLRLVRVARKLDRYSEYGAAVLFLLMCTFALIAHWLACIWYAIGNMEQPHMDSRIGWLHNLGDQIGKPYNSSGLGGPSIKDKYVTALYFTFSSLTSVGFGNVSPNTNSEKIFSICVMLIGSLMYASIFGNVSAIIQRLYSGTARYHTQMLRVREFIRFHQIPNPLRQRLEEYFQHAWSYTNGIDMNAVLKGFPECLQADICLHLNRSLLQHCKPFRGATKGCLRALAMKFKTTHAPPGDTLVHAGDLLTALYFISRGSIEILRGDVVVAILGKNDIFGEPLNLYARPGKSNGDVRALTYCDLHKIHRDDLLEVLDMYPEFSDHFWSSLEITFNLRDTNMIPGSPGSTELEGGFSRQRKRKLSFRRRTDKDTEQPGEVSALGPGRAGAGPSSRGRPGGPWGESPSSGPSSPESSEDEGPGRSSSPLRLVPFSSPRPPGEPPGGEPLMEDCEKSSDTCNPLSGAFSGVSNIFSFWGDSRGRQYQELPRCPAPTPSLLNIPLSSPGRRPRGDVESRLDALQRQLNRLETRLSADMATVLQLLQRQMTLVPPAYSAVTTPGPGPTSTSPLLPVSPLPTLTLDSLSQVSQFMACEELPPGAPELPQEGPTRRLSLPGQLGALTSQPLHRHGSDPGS

| SMILES | Activity [3] | pEC50 (Motilin receptor) | MIC (Streptococcus pneumoniae) | inhibition at 30 µM (hERG (KCNH2) [1]) | inhibition at 300 µM (hERG (KCNH2) [2]) |
| --- | --- | --- | --- | --- | --- |
| CC[C@H]1OC(=O)[C@H](C)[C@@H](O[C@H]2C[C@@](C)(OC)[C@@H](O)[C@H](C)O2)[C@H](C)[C@@H](O[C@@H]2O[C@H](C)C[C@H](N(C)C(C)C)[C@H]2O)[C@](C)(O)C[C@@H](C)[C@H](OCCCCC(=O)NC)[C@H](C)[C@@H](O)[C@]1(C)O | – | 6.57 | – | 3% | 45% |
| CC[C@H]1OC(=O)[C@H](C)[C@@H](O[C@H]2C[C@@](C)(OC)[C@@H](O)[C@H](C)O2)[C@H](C)[C@@H](O[C@@H]2O[C@H](C)C[C@H](N(C)C(C)C)[C@H]2O)[C@](C)(O)C[C@@H](C)[C@H](OCC(=O)NCCO)[C@H](C)[C@@H](O)[C@]1(C)O | 87% | 6.92 | 128 µg/mL (≈ 148 µM) | 29% | 68% |
| CC[C@H]1OC(=O)[C@H](C)[C@@H](O[C@H]2C[C@@](C)(OC)[C@@H](O)[C@H](C)O2)[C@H](C)[C@@H](O[C@@H]2O[C@H](C)C[C@H](N(C)C(C)C)[C@H]2O)[C@](C)(O)C[C@@H](C)[C@H](OCc2cccc(C(=O)NC)c2)[C@H](C)[C@@H](O)[C@]1(C)O | – | 5.68 | – | 63% | 100% |
| CC[C@H]1OC(=O)[C@H](C)[C@@H](O[C@H]2C[C@@](C)(OC)[C@@H](O)[C@H](C)O2)[C@H](C)[C@@H](O[C@@H]2O[C@H](C)C[C@H](N(C)C(C)C)[C@H]2O)[C@](C)(O)C[C@@H](C)[C@H](OCCCCCC(=O)NC)[C@H](C)[C@@H](O)[C@]1(C)O | – | 6.82 | 128 µg/mL (≈ 144 µM) | 13% | 61% |
| CC[C@H]1OC(=O)[C@H](C)[C@@H](O[C@H]2C[C@@](C)(OC)[C@@H](O)[C@H](C)O2)[C@H](C)[C@@H](O[C@@H]2O[C@H](C)C[C@H](N(C)C)[C@H]2O)[C@](C)(O)C[C@@H](C)C(=O)[C@H](C)[C@@H](O)[C@]1(C)O [ERYTHROMYCIN] | 97% | 5.92 | 0.0025 µg/mL (≈ 0.00341 µM) | – | – |
| CC[C@H]1OC(=O)[C@H](C)[C@@H](O[C@H]2C[C@@](C)(OC)[C@@H](O)[C@H](C)O2)[C@H](C)[C@@H](O[C@@H]2O[C@H](C)C[C@H](N(C)C3CCC3)[C@H]2O)[C@](C)(O)C[C@@H](C)[C@H](OCC(=O)NC)[C@H](C)[C@@H](O)[C@]1(C)O | – | 6.29 | > 128 µg/mL | 12% | 53% |
| CC[C@H]1OC(=O)[C@H](C)[C@@H](O[C@H]2C[C@@](C)(OC)[C@@H](O)[C@H](C)O2)[C@H](C)[C@@H](O[C@@H]2O[C@H](C)C[C@H](N(C)C(C)C)[C@H]2O)[C@](C)(O)C[C@@H](C)[C@H](OCC(=O)NCC(F)(F)F)[C@H](C)[C@@H](O)[C@]1(C)O | – | 6.80 | 128 µg/mL (≈ 142 µM) | 30% | 82% |
| CC[C@H]1OC(=O)[C@H](C)[C@@H](O[C@H]2C[C@@](C)(OC)[C@@H](O)[C@H](C)O2)[C@H](C)[C@@H](O[C@@H]2O[C@H](C)C[C@H](N(C)C(C)C)[C@H]2O)[C@](C)(O)C[C@@H](C)[C@H](OCC(=O)NOC)[C@H](C)[C@@H](O)[C@]1(C)O | – | 7.04 | – | 33% | 82% |
| CC[C@H]1OC(=O)[C@H](C)[C@@H](O[C@H]2C[C@@](C)(OC)[C@@H](O)[C@H](C)O2)[C@H](C)[C@@H](O[C@@H]2O[C@H](C)C[C@H](N(C)C(C)C)[C@H]2O)[C@](C)(O)C[C@@H](C)[C@H](OCc2ccc(C(=O)NC)cc2)[C@H](C)[C@@H](O)[C@]1(C)O | – | 5.82 | – | – | – |
| CC[C@H]1OC(=O)[C@H](C)[C@@H](O[C@H]2C[C@@](C)(OC)[C@@H](O)[C@H](C)O2)[C@H](C)[C@@H](O[C@@H]2O[C@H](C)C[C@H](N(C)C(C)C)[C@H]2O)[C@](C)(O)C[C@@H](C)[C@H](OCC(=O)NC(C)C)[C@H](C)[C@@H](O)[C@]1(C)O | – | 6.85 | 128 µg/mL (≈ 148 µM) | 26% | 89% |
| CC[C@H]1OC(=O)[C@H](C)[C@@H](O[C@H]2C[C@@](C)(OC)CC(C)O2)[C@H](C)[C@@H](O[C@@H]2O[C@H](C)C[C@H](N(C)CC)[C@H]2O)C2(C)CC(C)=C(O2)[C@H](C)[C@@H](O)[C@H]1C (single isomer, unassigned) | 22% | 8.15 | 64 µg/mL (≈ 91.7 µM) | – | 100% |
| CC[C@H]1OC(=O)[C@H](C)[C@@H](O[C@H]2C[C@@](C)(OC)[C@@H](O)[C@H](C)O2)[C@H](C)[C@@H](O[C@@H]2O[C@H](C)C[C@H](N(C)C(C)C)[C@H]2O)[C@](C)(O)C[C@@H](C)[C@H](OCC(=O)N(C)C)[C@H](C)[C@@H](O)[C@]1(C)O | 95% | 6.18 | – | 8% | 29% |

The next lines start with results.

| Activity [3] | pEC50 (Motilin receptor) | MIC (Streptococcus pneumoniae) | SMILES | inhibition at 30 µM (hERG (KCNH2) [1]) | inhibition at 300 µM (hERG (KCNH2) [2]) |
| --- | --- | --- | --- | --- | --- |
| 86% | 7.05 | – | CC[C@H]1OC(=O)[C@H](C)[C@@H](O[C@H]2C[C@@](C)(OC)[C@@H](O)[C@H](C)O2)[C@H](C)[C@@H](O[C@@H]2O[C@H](C)C[C@H](N(C)C(C)C)[C@H]2O)[C@](C)(O)C[C@@H](C)[C@H](OCC(=O)NC)[C@H](C)[C@@H](O)[C@H]1C | 21% | 67% |
| 75% | 7.55 | 128 µg/mL (≈ 146 µM) | CC[C@H]1OC(=O)[C@H](C)[C@@H](O[C@H]2C[C@@](C)(OC)[C@@H](O)[C@H](C)O2)[C@H](C)[C@@H](O[C@@H]2O[C@H](C)C[C@H](N(C)C(C)C)[C@H]2O)[C@](C)(O)C[C@@H](C)[C@H](OCC(=O)NC2CCC2)[C@H](C)[C@@H](O)[C@]1(C)O | 64% | 100% |
| 89% | 7.17 | > 128 µg/mL | CCNC(=O)CO[C@@H]1[C@H](C)[C@@H](O)[C@](C)(O)[C@@H](CC)OC(=O)[C@H](C)[C@@H](O[C@H]2C[C@@](C)(OC)[C@@H](O)[C@H](C)O2)[C@H](C)[C@@H](O[C@@H]2O[C@H](C)C[C@H](N(C)C(C)C)[C@H]2O)[C@](C)(O)C[C@H]1C | 24% | 75% |
| 92% | 7.28 | > 128 µg/mL | CC[C@H]1OC(=O)[C@H](C)[C@@H](O[C@H]2C[C@@](C)(OC)[C@@H](O)[C@H](C)O2)[C@H](C)[C@@H](O[C@@H]2O[C@H](C)C[C@H](N(C)C(C)C)[C@H]2O)[C@](C)(O)C[C@@H](C)[C@H](OCC(N)=O)[C@H](C)[C@@H](O)[C@]1(C)O | 10% | 51% |
| 82% | 7.51 | 128 µg/mL (≈ 149 µM) | CC[C@H]1OC(=O)[C@H](C)[C@@H](O[C@H]2C[C@@](C)(OC)[C@@H](O)[C@H](C)O2)[C@H](C)[C@@H](O[C@@H]2O[C@H](C)C[C@H](N(C)C(C)C)[C@H]2O)[C@](C)(O)C[C@@H](C)[C@H](OCC(=O)NC2CC2)[C@H](C)[C@@H](O)[C@]1(C)O | 23% | 60% |
| – | 7.10 | 128 µg/mL (≈ 140 µM) | CC[C@H]1OC(=O)[C@H](C)[C@@H](O[C@H]2C[C@@](C)(OC)[C@@H](O)[C@H](C)O2)[C@H](C)[C@@H](O[C@@H]2O[C@H](C)C[C@H](N(C)C(C)C)[C@H]2O)[C@](C)(O)C[C@@H](C)[C@H](OCC(=O)NCc2ccccc2)[C@H](C)[C@@H](O)[C@]1(C)O | 67% | 100% |
| – | 7.16 | 128 µg/mL (≈ 142 µM) | CC[C@H]1OC(=O)[C@H](C)[C@@H](O[C@H]2C[C@@](C)(OC)[C@@H](O)[C@H](C)O2)[C@H](C)[C@@H](O[C@@H]2O[C@H](C)C[C@H](N(C)C(C)C)[C@H]2O)[C@](C)(O)C[C@@H](C)[C@H](OCC(=O)Nc2cnccn2)[C@H](C)[C@@H](O)[C@]1(C)O | 40% | 88% |
| 63% | 7.60 | – | CC[C@H]1OC(=O)[C@H](C)[C@@H](O[C@H]2C[C@@](C)(OC)[C@@H](O)[C@H](C)O2)[C@H](C)[C@@H](O[C@@H]2O[C@H](C)C[C@H](N(C)C(C)C)[C@H]2O)[C@](C)(O)C[C@@H](C)[C@H](OCC(=O)Nc2ccncn2)[C@H](C)[C@@H](O)[C@]1(C)O | 16% | 60% |
| – | 7.30 | 128 µg/mL (≈ 146 µM) | CC[C@H]1OC(=O)[C@H](C)[C@@H](O[C@H]2C[C@@](C)(OC)[C@@H](O)[C@H](C)O2)[C@H](C)[C@@H](O[C@@H]2O[C@H](C)C[C@H](N(C)C(C)C)[C@H]2O)[C@](C)(O)C[C@@H](C)[C@H](OCC(=O)NCCOC)[C@H](C)[C@@H](O)[C@]1(C)O | 33% | 93% |
